Results published in ChEMBL document CHEMBL4732072, “Synthesis of 17β-hydroxysteroid dehydrogenase type 10 steroidal inhibitors: Selectivity, metabolic stability and enhanced potency” (Eur J Med Chem, 2021).

Columns and labels:
[1] = Inhibition of human 17-beta-HSD10 expressed in HEK293 cells assessed as reduction in oxidation of [14C]-estradiol to [14C]-estrone incubated for 40 hrs by thin layer chromatography; type: cell-based
How it was run: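 The same HEK-293[17β-HSD10] cell assay was used: 2.5 x 10^5 cells, 0.5% final DMSO, 1 µM E2/[14C]-E2 (9:1) for 40 h at 37°C, with Et2O extraction, TLC and radioactivity quantification. Inhibitor was tested from 0.01 to 5 µM in triplicate. IC50 was calculated from the inhibition curves.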

HEK293 [2] = experiment: Potency index, ratio of (3R,5S,8R,9S,10S,13S,14S)-3-hydroxy-3-((4-(3-methoxybenzyl)piperazin-1-yl)methyl)-10,13-dimethyltetradecahydro-1H-cyclopenta[a]phenanthren-17(2H)-one IC50 to compound IC50 for inhibition of human 17-beta-HSD10 expressed in HEK-293 cells; type: cell-based
HEK293 [3] = experiment: Inhibition of human 17-beta-HSD10 expressed in HEK293 cells assessed as reduction in oxidation of [14C]-estradiol to [14C]-estrone at 0.3 uM incubated for 40 hrs by thin layer chromatography; type: cell-based
How it was run: (§1)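 Stably transfected HEK-293 cells expressing human 17β-HSD10 (G418-selected) were seeded at 2.5 x 10^5 per well for 24 h. Inhibitor was added from a DMSO stock (final DMSO 0.5%) with E2/[14C]-E2 (9:1, final 1 µM) for 40 h at 37°C. Steroids were Et2O-extracted, TLC-separated and quantified by radioactivity. % inhibition was taken from blank-corrected % transformation, run in triplicate.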

HEK293 [4] = experiment: Inhibition of human 17-beta-HSD10 expressed in HEK293 cells assessed as reduction in oxidation of [14C]-estradiol to [14C]-estrone at 3 uM incubated for 40 hrs by thin layer chromatography; type: cell-based; how it was run: as §1
[5] = molecular target: T1, 17-beta-hydroxysteroid dehydrogenase type 3 (Homo sapiens, UniProt P37058); experiment: Inhibition of human 17-beta-HSD3 expressed in LNCaP cells assessed as reduction in […]-3,17-dione to [14C]-testosterone at 0.3 uM incubated for 1 hr by thin layer chromatography; type: cell-based
T1 sequence (P37058 whole entry): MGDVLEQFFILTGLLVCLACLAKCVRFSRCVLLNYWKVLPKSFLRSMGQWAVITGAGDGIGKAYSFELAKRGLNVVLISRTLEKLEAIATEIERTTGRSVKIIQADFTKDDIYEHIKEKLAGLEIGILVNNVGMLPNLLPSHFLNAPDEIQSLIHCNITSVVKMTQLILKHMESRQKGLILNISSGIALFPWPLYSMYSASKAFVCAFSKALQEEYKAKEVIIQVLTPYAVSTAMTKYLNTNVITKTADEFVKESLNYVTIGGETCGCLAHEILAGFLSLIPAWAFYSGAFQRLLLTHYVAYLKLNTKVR
How it was run: (§2)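 LNCaP cells overexpressing 17β-HSD3 were plated at 10^4 per well in medium without hygromycin for 2 days. 15 nM [14C]-4-androstene-3,17-dione plus inhibitor was then added (final DMSO 0.05%) for 1 h at 37°C. Steroids were Et2O-extracted and separated by silica TLC (toluene/acetone 4:1). % inhibition was taken from radioactivity-based % transformation versus a blank control.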

[6] = molecular target: T1, 17-beta-hydroxysteroid dehydrogenase type 3; experiment: Inhibition of human 17-beta-HSD3 expressed in LNCaP cells assessed as reduction in […]-3,17-dione to [14C]-testosterone at 3 uM incubated for 1 hr by thin layer chromatography; type: cell-based; how it was run: as §2
[7] = Metabolic stability in human liver microsomes assessed as compound remaining at 1 uM incubated for 1 hr in presence of NADPH by HPLC-MS analysis; type: ADME, Microsome; settings: read-out: Stabilty
How it was run: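 Human liver microsomes (40 µg) were incubated with compound for 1 h at 37°C, with or without 10 mM NADPH, in 50 mM Tris with 10 mM MgCl2. The reaction was quenched with MeOH and centrifuged, and supernatants from 2 assays were pooled. Analysis was by HPLC-MS with UV at 190 nm. Remaining % = peak area with NADPH / area without NADPH x 100, from two experiments in duplicate.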

| SMILES | IC50 [1] [nM] | Ratio IC50 (HEK293 [2]) | inhibition (HEK293 [3]) [%] | inhibition (HEK293 [4]) [%] | inhibition at 0.3 µM [5] [%] | inhibition at 3 µM [6] [%] | remaining at 1 h, 1 µM [7] [%] |
| --- | --- | --- | --- | --- | --- | --- | --- |
| C[C@]12CC[C@](O)(CN3CCN(C(=O)c4ccc(-c5ccccc5)cc4)CC3)C[C@@H]1CC[C@@H]1[C@@H]2CC[C@]2(C)C(=O)CC[C@@H]12 | 2600 | 0.87 | – | – | – | – | – |
| Cc1cc(C)cc(C(=O)N2CCN(C[C@@]3(O)CC[C@@]4(C)[C@@H](CC[C@@H]5[C@@H]4CC[C@]4(C)C(=O)CC[C@@H]54)C3)CC2)c1 | 2050 | 1.1 | – | – | – | – | – |
| COc1cc(CN2CCN(C[C@@]3(O)CC[C@@]4(C)[C@@H](CC[C@@H]5[C@@H]4CC[C@]4(C)[C@H](O)CC[C@@H]54)C3)CC2)ccc1C(F)(F)F | 950 | 2.4 | – | – | – | – | – |
| C[C@]12CC[C@](O)(CN3CCN(C(=S)NCc4cccc(C(F)(F)F)c4)CC3)C[C@@H]1CC[C@@H]1[C@@H]2CC[C@]2(C)C(=O)CC[C@@H]12 | 1410 | 1.6 | – | – | – | – | – |
| COc1cccc(CN2CCN(C[C@@]3(O)CC[C@@]4(C)[C@@H](CC[C@@H]5[C@@H]4CC[C@@]4(C)[C@H]5CCC4(F)F)C3)CC2)c1 | – | – | 5.5 | 40.8 | 1.1 | -0.5 | 34.1 |
| C[C@]12CC[C@](O)(CN3CCN(C(=O)c4ccc(C#N)cc4)CC3)C[C@@H]1CC[C@@H]1[C@@H]2CC[C@]2(C)C(=O)CC[C@@H]12 | 1660 | 1.36 | – | – | – | – | – |
| COc1cccc(CN2CCN(C[C@@]3(O)CC[C@@]4(C)[C@@H](CC[C@@H]5[C@@H]4CC[C@]4(C)[C@H](O)CC[C@@H]54)C3)CC2)c1 | – | – | 13.5 | 36.9 | 5.2 | 3.8 | 70.6 |
| C#C[C@]1(O)CC[C@H]2[C@@H]3CC[C@H]4C[C@@](O)(CN5CCN(Cc6cccc(OC)c6)CC5)CC[C@]4(C)[C@H]3CC[C@@]21C | – | – | 22.4 | 45.8 | 2 | 4 | 45.5 |
| COc1cccc(CN2CCN(C[C@@]3(O)CC[C@@]4(C)[C@@H](CC[C@@H]5[C@@H]4CC[C@]4(C)[C@@H](O)CC[C@@H]54)C3)CC2)c1 | – | – | 8.5 | 42.4 | 5 | 48.7 | 67.2 |
| COc1cc(C)ccc1CN1CCN(C[C@@]2(O)CC[C@@]3(C)[C@@H](CC[C@@H]4[C@@H]3CC[C@]3(C)C(=O)CC[C@@H]43)C2)CC1 | 3000 | 0.75 | – | – | – | – | – |
| COc1cccc(CN2CCN(C[C@@]3(O)CC[C@@]4(C)[C@@H](CC[C@@H]5[C@@H]4CC[C@@]4(C)[C@H]5CC[C@]4(C)O)C3)CC2)c1 | – | – | 20.5 | 41.9 | 2 | 20.6 | 21.8 |
| CC(=O)c1cccc(C(=O)N2CCN(C[C@@]3(O)CC[C@@]4(C)[C@@H](CC[C@@H]5[C@@H]4CC[C@]4(C)C(=O)CC[C@@H]54)C3)CC2)c1 | 2300 | 0.98 | – | – | – | – | – |
| COc1cc(CN2CCN(C[C@@]3(O)CC[C@@]4(C)[C@@H](CC[C@@H]5[C@@H]4CC[C@]4(C)C(=O)CC[C@@H]54)C3)CC2)ccc1C(F)(F)F | 140 | 16.1 | – | – | – | – | – |
| COc1cccc(CN2CCN(C[C@@]3(O)CC[C@@]4(C)[C@@H](CC[C@@H]5[C@@H]4CC[C@]4(C)C(=O)C(C)(C)C[C@@H]54)C3)CC2)c1 | – | – | 10.8 | 27.9 | 12.4 | 51.9 | 54.5 |
| CN(C)S(=O)(=O)c1ccc(NC(=S)N2CCN(C[C@@]3(O)CC[C@@]4(C)[C@@H](CC[C@@H]5[C@@H]4CC[C@]4(C)C(=O)CC[C@@H]54)C3)CC2)cc1 | 1070 | 2.11 | – | – | – | – | – |
| COc1cc(CN2CCN(C[C@@]3(O)CC[C@@]4(C)[C@@H](CC[C@@H]5[C@@H]4CC[C@]4(C)C(=O)CC[C@@H]54)C3)CC2)ccc1C | 420 | 5.38 | – | – | – | – | – |
| CCN(C)S(=O)(=O)N1CCN(C[C@@]2(O)CC[C@@]3(C)[C@@H](CC[C@@H]4[C@@H]3CC[C@]3(C)C(=O)CC[C@@H]43)C2)CC1 | 1570 | 1.44 | – | – | – | – | – |
| C[C@]12CC[C@](O)(CN3CCN(C(=O)c4ccc(C(=O)c5ccccc5)cc4)CC3)C[C@@H]1CC[C@@H]1[C@@H]2CC[C@]2(C)C(=O)CC[C@@H]12 | 2850 | 0.79 | – | – | – | – | – |
| C#C[C@]1(O)CC[C@H]2[C@@H]3CC[C@H]4C[C@@](O)(CN5CCN(Cc6ccc(C(F)(F)F)c(OC)c6)CC5)CC[C@]4(C)[C@H]3CC[C@@]21C | 1260 | 1.8 | – | – | – | – | – |
| C[C@]12CC[C@](O)(CN3CCN(Cc4cnc5ccccc5c4)CC3)C[C@@H]1CC[C@@H]1[C@@H]2CC[C@]2(C)C(=O)CC[C@@H]12 | 970 | 2.33 | – | – | – | – | – |
| COc1cccc(CN2CCN(C[C@@]3(O)CC[C@@]4(C)[C@@H](CC[C@@H]5[C@@H]4CC[C@]4(C)C(=O)CC[C@@H]54)C3)CC2)c1 | 2260 | – | 40.7 | 70.4 | 30.2 | 84.4 | 28 |
